# Data as given in ChEMBL document CHEMBL1165879, “Benzimidazole derivatives related to 2,3-acrylonitriles, benzimidazo[1,2-a]quinolines and fluorenes: synthesis, antitumor evaluation in vitro and crystal structure determination” (Eur J Med Chem, 2010).
# What was measured:
# MIA PaCa-2 = test: Cytotoxicity against human MIAPaCa2 cells after 72 hrs by MTT assay; format: functional, cell-based; conditions: MIA PaCa-2, 72 h
# Procedure, shortened: (§1)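 Cells grown with FBS, 2 mM L-glutamine, penicillin and streptomycin at 37 °C, 5% CO2, humidified. Seeded in 96-well plates on day 0 at densities set by population doubling time. Five 10-fold dilutions (10^-8 to 10^-4 mol/L), freshly prepared, then 72 h exposure, modified NCI DTP method. Three individual experiments. IC50 from dose-response curves by linear regression.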
# SW-620 = test: Cytotoxicity against human SW620 cells after 72 hrs by MTT assay; format: functional, cell-based; conditions: SW-620, 72 h; procedure, shortened: as §1
# NCI-H460 = test: Cytotoxicity against human H460 cells after 72 hrs by MTT assay; format: functional, cell-based; conditions: NCI-H460, 72 h; procedure, shortened: as §1
# MCF7 = test: Cytotoxicity against human MCF7 cells after 72 hrs by MTT assay; format: functional, cell-based; conditions: MCF7, 72 h; procedure, shortened: as §1
# HeLa = test: Cytotoxicity against human HeLa cells after 72 hrs by MTT assay; format: functional, cell-based; procedure, shortened: as §1
# Calf thymus DNA [1] = test: Binding affinity to calf thymus DNA assessed as change in melting temperature at compound/polynucleotide ratio 3 in sodium cacodylate buffer at pH 7; format: nucleic-acid assay; conditions: Bos taurus; in the assay text read “compound/polynucleotide ratio 0.3” for “compound/polynucleotide ratio 3”
# Procedure, shortened: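 Thermal melting of ct-DNA, alone and with compound, in sodium cacodylate buffer pH 7.0, I = 0.05 mol dm^-3, DMSO under 1%. Absorbance at 260 nm followed against temperature, heated at 1 °C per minute. Ligand absorbance subtracted and scale normalized. Tm taken as transition midpoint, from the first-derivative maximum or graphically by tangent.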
# Calf thymus DNA [2] = test: Binding affinity to calf thymus DNA assessed as change in melting temperature at compound/polynucleotide ratio 0.3 in sodium cacodylate buffer at pH 7; conditions: Bos taurus
smiles,measurement,setting,value
N#Cc1ccc2cc(C#N)c3nc4ccccc4n3c2c1,IC50,MIA PaCa-2,> 50 µM
same,IC50,SW-620,14 µM
same,IC50,NCI-H460,23 µM
same,IC50,MCF7,> 50 µM
same,IC50,HeLa,16 µM
N#C/C(=C\c1ccncc1)c1nc2ccccc2[nH]1,IC50,MIA PaCa-2,57 µM
same,IC50,SW-620,42 µM
same,IC50,NCI-H460,78 µM
same,IC50,MCF7,9 µM
same,IC50,HeLa,21 µM
N#C/C(=C\c1cnc[nH]1)c1nc2ccccc2[nH]1,IC50,MIA PaCa-2,30 µM
same,IC50,SW-620,70 µM
same,IC50,NCI-H460,> 100 µM
same,IC50,MCF7,92 µM
same,IC50,HeLa,40 µM
Cc1ccc(/C=C(\C#N)c2nc3ccccc3[nH]2)cc1,IC50,MIA PaCa-2,32 µM
same,IC50,SW-620,87 µM
same,IC50,NCI-H460,81 µM
same,IC50,MCF7,8 µM
same,ΔTm,Calf thymus DNA [1],2.9 °C
same,IC50,HeLa,20 µM
N#C/C(=C\c1ccc(Br)cc1)c1nc2ccccc2[nH]1,IC50,MIA PaCa-2,46 µM
same,IC50,SW-620,> 50 µM
same,IC50,NCI-H460,> 50 µM
same,IC50,MCF7,19 µM
same,IC50,HeLa,9 µM
CCN(CC)c1ccc(/C=C(\C#N)c2nc3ccccc3[nH]2)c(O)c1,IC50,MIA PaCa-2,3 µM
same,IC50,SW-620,10 µM
same,IC50,NCI-H460,11 µM
same,IC50,MCF7,2 µM
same,IC50,HeLa,3 µM
N#Cc1cc2ccc(Br)cc2n2c1nc1ccccc12,IC50,MIA PaCa-2,> 50 µM
same,IC50,SW-620,13 µM
same,IC50,NCI-H460,37 µM
same,IC50,MCF7,37 µM
same,IC50,HeLa,20 µM
Cc1ccc2cc(C#N)c3nc4ccccc4n3c2c1,IC50,MIA PaCa-2,> 100 µM
same,IC50,SW-620,> 100 µM
same,IC50,NCI-H460,> 100 µM
same,IC50,MCF7,70 µM
same,ΔTm,Calf thymus DNA [1],4.8 °C
same,IC50,HeLa,> 100 µM
N#C/C(=C\c1ccc(F)cc1)c1nc2ccccc2[nH]1,IC50,MIA PaCa-2,18 µM
same,IC50,SW-620,59 µM
same,IC50,NCI-H460,43 µM
same,ΔTm,Calf thymus DNA [2],3 °C
same,IC50,MCF7,14 µM
same,IC50,HeLa,15 µM
CN(C)c1ccc(/C=C(\C#N)c2nc3ccccc3[nH]2)cc1,IC50,MIA PaCa-2,26 µM
same,IC50,SW-620,> 50 µM
same,IC50,NCI-H460,> 50 µM
same,IC50,MCF7,4 µM
same,IC50,HeLa,> 50 µM
COc1ccc(OC)c(/C=C(\C#N)c2nc3ccccc3[nH]2)c1,IC50,MIA PaCa-2,0.8 µM
same,IC50,SW-620,23 µM
same,IC50,NCI-H460,27 µM
same,ΔTm,Calf thymus DNA [2],3 °C
same,IC50,MCF7,12 µM
same,IC50,HeLa,1 µM
N#Cc1cc2ccsc2n2c1nc1ccccc12,IC50,MIA PaCa-2,28 µM
same,IC50,SW-620,16 µM
same,IC50,NCI-H460,30 µM
same,IC50,MCF7,31 µM
same,IC50,HeLa,19 µM
COc1ccc(OC)c2c1cc(C#N)c1nc3ccccc3n12,IC50,MIA PaCa-2,23 µM
same,IC50,SW-620,6 µM
same,IC50,NCI-H460,14 µM
same,IC50,MCF7,31 µM
same,ΔTm,Calf thymus DNA [1],4.2 °C
same,IC50,HeLa,5 µM
CC(=O)Nc1ccc(/C=C(\C#N)c2nc3ccccc3[nH]2)cc1,IC50,MIA PaCa-2,48 µM
same,IC50,SW-620,> 100 µM
same,IC50,NCI-H460,> 100 µM
same,IC50,MCF7,4 µM
same,IC50,HeLa,3 µM
N#C/C(=C\c1ccco1)c1nc2ccccc2[nH]1,IC50,MIA PaCa-2,28 µM
same,IC50,SW-620,> 50 µM
same,IC50,NCI-H460,> 50 µM
same,IC50,MCF7,17 µM
same,IC50,HeLa,25 µM
N#Cc1cc2ccc(F)cc2n2c1nc1ccccc12,IC50,MIA PaCa-2,28 µM
same,IC50,SW-620,22 µM
same,IC50,NCI-H460,26 µM
same,IC50,MCF7,50 µM
same,ΔTm,Calf thymus DNA [1],4.4 °C
same,IC50,HeLa,29 µM
COc1cccc2c1C(=O)c1c(O)c3c(c(O)c1C2=O)C[C@@](O)(C(=O)CO)C[C@@H]3O[C@H]1C[C@H](N)[C@H](O)[C@H](C)O1 [DOXORUBICIN],IC50,MIA PaCa-2,0.01 µM
same,IC50,MCF7,0.04 µM
Cn1ccc2cc(C#N)c3nc4ccccc4n3c21,IC50,MIA PaCa-2,4 µM
same,IC50,SW-620,25 µM
same,IC50,NCI-H460,22 µM
same,IC50,MCF7,11 µM
same,ΔTm,Calf thymus DNA [1],2.4 °C
same,IC50,HeLa,0.7 µM
N#C/C(=C\c1cccs1)c1nc2ccccc2[nH]1,IC50,MIA PaCa-2,> 50 µM
same,IC50,SW-620,48 µM
same,IC50,NCI-H460,> 50 µM
same,IC50,MCF7,30 µM
same,IC50,HeLa,8 µM
N#Cc1cc2ccncc2n2c1nc1ccccc12,IC50,MIA PaCa-2,32 µM
same,IC50,SW-620,30 µM
same,IC50,NCI-H460,57 µM
same,IC50,MCF7,67 µM
same,IC50,HeLa,45 µM
Cn1cccc1/C=C(\C#N)c1nc2ccccc2[nH]1,IC50,MIA PaCa-2,4 µM
same,IC50,SW-620,30 µM
same,IC50,NCI-H460,26 µM
same,IC50,MCF7,13 µM
same,ΔTm,Calf thymus DNA [1],0.4 °C
same,IC50,HeLa,0.8 µM
CC(=O)Nc1ccc2cc(C#N)c3nc4ccccc4n3c2c1,IC50,MIA PaCa-2,2 µM
same,IC50,SW-620,5 µM
same,IC50,NCI-H460,90 µM
same,IC50,MCF7,5 µM
same,IC50,HeLa,2 µM
